Screening results deposited in PubChem by The Scripps Research Institute Molecular Screening Center.
Only some compounds are listed: those with a hit (about 1.6% of all), similar ones and a draw of the others.
FID counter: compounds displacing fluorescent DNA intercalator, primary screen, artefact control for HCV NS3 helicase inhibitor project, biochemical, FID fluorescence; DNA fluorescent intercalator displacement; inhibition, % at 7.9 µM; hit rate 0.17% among 290,000; in the data active = inhibition above about 37%;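 note: 0% = vehicle and 100% = reference compound; higher means more ethidium bromide displaced from hairpin DNA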
VIM-2 inhibitor: VIM-2 metallo-beta-lactamase inhibitors, primary screen, biochemical, epi-absorbance readout, Pseudomonas aeruginosa enzyme; purified VIM-2, nitrocefin hydrolysis, epi-absorbance fluorescence; inhibition, % at 5.6 µM; hit rate 0.89% among 290,000; AID 1527, 2009;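 active = inhibition above the mean of all tested compounds plus 3 SD, cutoff set per screening run, cut at about 7.5% in these data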;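 note: red hydrolysis product quenches plate fluorescence so inhibitors raise well fluorescence; 0% = enzyme with DMSO and 100% = DMSO without enzyme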
core dimer inh: inhibitors of HCV core protein dimerization, primary screen, biochemical, TR-FRET, high-throughput; AID 1899, 2009; TR-FRET GST/Flag-core106 dimerization, 1536-well; inhibition, % at 5 µM; hit rate 0.33% among 300,000;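 active = inhibition above the mean of all tested compounds plus 3 SD, set per screening campaign, cut at about 45% in these data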
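Assay system: tagged HCV core106 pair (GST and Flag); medium: KF-containing HEPES buffer, pH 7.45, DTT, CHAPS, BSA; also added: Eu donor and XL665 acceptor anti-tag antibodies; dosing: 5 µM single dose; timing: compound-protein-antibody incubation 4 h at 22.5 °C; signal: TR-FRET 671 and 617 nm emission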
IMP-1 inh: IMP-1 metallo-beta-lactamase inhibitors, primary screen, biochemical, epi-absorbance readout, Pseudomonas aeruginosa enzyme; hit rate 0.45% among 290,000; inhibition, % at 5.6 µM; purified IMP-1, nitrocefin hydrolysis, epi-absorbance fluorescence;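 active = inhibition above the mean plus 3 SD of all compounds in the same screening run, cut at about 4.5% in these data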;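 note: 0% = IMP-1 with DMSO and 100% = DMSO wells lacking enzyme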
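Assay system: purified recombinant IMP-1 beta-lactamase. Input: IMP-1 0.2 nM before substrate addition. Buffer or medium: Zinc- and detergent-supplemented HEPES buffer, pH 7.1. Schedule: 25 °C, 15 min preincubation, 25 min reaction. Signal: Epi-absorbance fluorescence, 480 nm excitation, 530 nm emission. Evaluation: percent inhibition from optical density relative to buffer-blank wells.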
An asterisk follows results filed as active; . = no result shown.

SMILES | FID counter | VIM-2 inhibitor | core dimer inh | IMP-1 inh
Cc1cc(N2CCN(c3nc4ccccc4s3)CC2)n2ncnc2n1 | -27 | 8.2* | 9 | -1
O=C(Cn1cnc2scc(-c3cccc([N+](=O)[O-])c3)c2c1=O)NCc1ccco1 | -2 | 4 | 64* | 0
COc1ccc2c(CC(=O)Nc3ccc(OC)c(NS(=O)(=O)c4ccc(F)cc4)c3)coc2c1 | -10 | -2 | 68* | -3
COc1ccc(CNc2nc(-c3cccnc3)nn2C(=O)CC(C)C)cc1 | -16 | -2 | 2 | -2
NC(CCCCCP(=O)(c1ccccc1)c1ccccc1)C(=O)O (configuration not stated) | 0 | 4 | -30 | 28*
COc1ccc(Cn2c(C)cc3c(c2=O)C(c2cccs2)C(C#N)=C(N)O3)cc1OC (configuration not stated) | -2 | -2 | 6 | -1
COc1ccc2c(c1)OC[C@H]1[C@H]2N2C(=O)c3cc(OC)c(OC)cc3NC(=O)[C@@]2(C)[C@H]1c1ccccc1 | . | . | 46* | .
COc1ccc(NS(=O)(=O)c2cccc(C(=O)NNC(=O)c3cccn3C)c2)cc1 | -6 | -3 | 71* | -3
COc1ccccc1Nc1c2c(nc3ccc(N)cc13)CCCC2 | 4 | 8.7* | -2 | -4
O=C(NCc1ccc2[nH]c3c(c2c1)CCCC3)c1ccc(S(=O)(=O)N2CCCC2)cc1 | -17 | 12* | 37 | 0
CCCCOC(=O)c1ccc(NC(=S)N2CCN(c3ncc4c(=O)c(C(=O)O)cn(CC)c4n3)CC2)cc1 | 0 | -3 | 4 | -3
CCCCS(=O)(=O)N1CCCC(C(=O)Oc2ccc(Cl)cc2)C1 (configuration not stated) | -25 | -3 | -4 | 6.0*
Cc1cc(C)n2nc(SCc3cc(=O)oc4cc(O)ccc34)nc2n1 | -10 | 0 | 74* | -4
COc1ccc(S(=O)(=O)N(CCc2ccccc2)CC(=O)N/N=C/c2ccc3c(c2)OCO3)cc1 | -4 | -1 | 7 | -3
Cc1[nH]nc2c1C(c1ccc(-c3ccccc3C#N)o1)C(C#N)=C(N)O2 (configuration not stated) | -5 | 2 | 3 | -1
C#CCOCCOCCOCCNc1nc(N2CCN(C(=O)[C@H](CCCCN)n3cc(C(N)[C@H](C)CC)nn3)CC2)nc(N2CCN(C(=O)[C@H](CCC(=O)O)n3cc(C(N)[C@H](C)CC)nn3)CC2)n1 (some centres not stated) | 30 | -2 | 4 | -2
C=C1c2cccc(O)c2C(O)=C2C(=O)[C@]3(O)C(O)=C(C(N)=O)C(=O)[C@@H](N(C)C)[C@@H]3[C@@H](O)[C@H]12 | 2 | 8.6* | -8 | 3
CC(C)N1C(=O)CC(Nc2cccc3cccc(N)c23)C1=O (configuration not stated) | -8 | -2 | . | 12*
CCc1nn(CC(=O)NCCN2CCN(C)CC2)c(=O)c2cc3c(OC)cccc3n12 | 32 | 12* | -9 | -2
COc1ccc2c(c1)Cc1sc(NC(C)=O)nc1-2 | 4 | 3 | -3 | 11*
CSc1nc(N)nc(SCC(=O)c2ccc(C)cc2)c1C#N | 2 | -1 | 48* | -4
Nc1c(-c2ccc(Cl)cc2)cnn1-c1cc(C(F)(F)F)cc(C(F)(F)F)c1 | -5 | -3 | -4 | -3
CC(C)Cn1c(N)c(S(=O)(=O)c2cccs2)c2nc3ccccc3nc21 | -11 | -1 | . | -3
O=C(c1cccc([N+](=O)[O-])c1)c1ccc2[nH]c(=O)[nH]c2c1 | -1 | 1 | -89 | 29*
COc1ccc(Oc2nnnn2-c2ccccc2)cc1 | -10 | -3 | -1 | 3
SMILES | FID counter | VIM-2 inhibitor | core dimer inh | IMP-1 inh
CCOC(=O)c1c(NC(=O)Cn2nc(C(=O)O)c3ccccc3c2=O)sc(C)c1C | -5 | -4 | 12 | -3
O=C(N/N=C/c1ccc([N+](=O)[O-])o1)c1cc(-c2cccc(Br)c2)nc2ccccc12 | -18 | -4 | 71* | -3
CN(C)CCN1C(=O)C2C3C=CC(C3)C2C1=O (configuration not stated) | -1 | 1 | 7 | -3
O=C1Nc2ccc(F)cc2C12Nc1ccccc1-c1nnc(SCc3ccccc3Cl)nc1O2 (configuration not stated) | -8 | 6 | 14 | 0
CCN(CC)CCCNc1nc2cc(OC)c(OC)cc2c2nc(-c3ccccc3)nn12 | 50* | 4 | -4 | -4
CCCNC(=O)CCc1nnc2ccc(N3CCC(C)CC3)nn12 | -28 | -4 | 1 | -2
CCOc1ccccc1N(C)C(=O)c1cc2c(=O)n(CC)c3ccccc3c2s1 | -22 | -1 | 10 | -1
CCN(CC)CCn1c(=N)n(CCOc2ccccc2)c2ccccc21 | 20 | -1 | 0 | -4
CC(=O)N1CCOc2ccc(S(=O)(=O)NCc3ccc(Cl)cc3)cc21 | -10 | 0 | 4 | -2
COc1ccc(N2CCN(C(=O)CCCn3c(=O)c4cccn4c4cccnc43)CC2)cc1 | -32 | 0 | 9 | -2
COC(=O)c1sccc1NC(=O)C1CC(C)=C(C)CC1C(=O)O (configuration not stated) | -30 | 8.4* | -4 | 0
CC1=NN(C(=O)c2ccc(C)o2)C(O)(c2ccccc2)C1 (configuration not stated) | -4 | -1 | -1 | 46*
Cc1ccc2nc3c(cc(C(=O)NC4CCCC4)c(=N)n3C3CCCCC3)c(=O)n2c1 | -5 | 12* | -2 | -1
O=C(CCCN1C(=O)/C(=C/c2ccccc2)SC1=S)NCCCn1ccnc1 | 18 | 0 | 0 | -1
Cc1cccc(Nc2nc(C)nc3c2oc2ccccc23)c1 | -21 | 5 | 10 | -1
CCCCOc1ccc(C(=O)Nc2ccc(N3CCN(C)CC3)cc2)cc1 | 15 | 0 | -12 | -5
O=C(O)c1ccccc1NS(=O)(=O)c1ccccc1C(F)(F)F | -10 | 0 | -2 | -5
COc1cccc(/C=N/Nc2nn3cnnc3c3ccccc23)c1O | -7 | 0 | 5 | -3
Cc1nc2ccc(NC(=O)c3ccc(Cl)c(NC(=O)c4cccs4)c3)cc2s1 | -12 | -2 | 48* | 0
CCN1CCCC(OC(=O)c2cc(-c3ccc(C)cc3)nc3ccccc23)C1 (configuration not stated) | 38* | 4 | -6 | 0
CC(=O)N/C(=C\c1ccccc1)C(=O)NCc1ccc2c(c1)OCO2 | -3 | -3 | -12 | -3
Cc1c(O)ccc2c3c(c(=O)oc12)CCC(C)C3 (configuration not stated) | -5 | 0 | 17 | -3
O=C(/C=C/c1ccccc1)c1ccccn1 | -6 | 9.1* | 1 | -1
COc1ccc(CCC(=O)N2CCN(c3ccc([N+](=O)[O-])cc3)CC2)cc1OC | -24 | 1 | 5 | -2
CCOc1cc(CNCCc2ccc(S(N)(=O)=O)cc2)ccc1OCc1ccc(Cl)cc1 | 37* | -1 | -14 | -3
SMILES | FID counter | VIM-2 inhibitor | core dimer inh | IMP-1 inh
CCCCn1cnc2c(c(-c3ccccc3)c(-c3ccccc3)n2Cc2ccco2)c1=N | 15 | 0 | 2 | -1
CCCCCCC(=O)Nc1nc(C)c(-c2csc(Nc3cc(Cl)ccc3C)n2)s1 | -1 | -3 | -103 | 19*
COc1ccc(OC)c(S(=O)(=O)N2CCCC2C(=O)N2CCc3ccccc3C2)c1 (configuration not stated) | -30 | -1 | -1 | -4
Cc1ccc(-c2csc(NC(=O)CN3CCOCC3)n2)cc1C | -26 | -2 | 3 | -3
CC(C)(C)C(=O)Nc1nnc(SCC(=O)NCc2ccco2)s1 | -1 | 8.6* | -3 | -2
C=CCn1c(SCc2cc(=O)n3ccsc3n2)nnc1C1CCCCC1 | -21 | 1 | 69* | -2
